Test results taken from ChEMBL document CHEMBL1275337, “Biflavonoids from Torreya nucifera displaying SARS-CoV 3CL(pro) inhibition” (Bioorg Med Chem, 2010).

Legend:
[1] = molecular target: Replicase polyprotein 1ab (Severe acute respiratory syndrome-related coronavirus) (UniProt P0C6X7); assay: Inhibition of SARS coronavirus 3C-like protease at 200 uM after 60 mins by FRET assay
[2] = molecular target: T1, Replicase polyprotein 1ab (Severe acute respiratory syndrome-related coronavirus, UniProt P0C6X7); assay: Inhibition of SARS coronavirus 3C-like protease after 60 mins by FRET assay
[3] = molecular target: T1, Replicase polyprotein 1ab; assay: Non-competitive inhibition of SARS coronavirus 3C-like protease by Dixon plot analysis
Procedure, shortened: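 Inhibition mode comes from FRET protease rates at substrate concentrations of 2.5, 5.0 and 10.0 µM across several inhibitor concentrations. Ki is taken from Dixon (1/V versus [I]) and Lineweaver-Burk plots; type is assigned from Vmax versus inhibitor concentration. Triplicate experiments.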

Compound | inhibition [1] [%] | IC50 [2] [µM] | Ki [3] [µM]
C=C[C@@]1(C)CC[C@H]2C(=CC[C@@H]3[C@]2(C)CCC[C@@]3(C)C(=O)O)C1 [ISOPIMARIC ACID] | 28.9 | 283 | 
COC(=O)[C@]1(C)CCC[C@]2(C)c3ccc(C(C)C)cc3CC[C@@H]12 [METHYL DEHYDROABIETATE] | 46.7 | 207 | 
CC(C)c1cc2c(cc1O)[C@@]1(C)CCC[C@@](C)(CO)[C@@H]1CC2 [18-HYDROXYFERRUGINOL] | 45.8 | 221 | 
COc1ccc(-c2cc(=O)c3c(O)cc(O)c(-c4cc(-c5cc(=O)c6c(O)cc(OC)cc6o5)ccc4OC)c3o2)cc1 [SCIADOPITISIN] |  | 38.4 | 35.6
CC(C)c1cc2c(cc1O)[C@@]1(C)CCC[C@@](C)(C=O)[C@@H]1CC2 [18-OXOFERRUGINOL] | 70.5 | 163 | 
CC(=O)Oc1cc2c(cc1C(C)C)CC[C@H]1[C@](C)(CO)CCC[C@]21C | 78.6 | 129 | 
COc1cc(O)c2c(=O)cc(-c3ccc(OC)c(-c4c(O)cc(O)c5c(=O)cc(-c6ccc(O)cc6)oc45)c3)oc2c1 [GINKGETIN] |  | 32 | 30.2
CC(C)C1=CC2=CC[C@@H]3[C@](C)(CCC[C@@]3(C)C(=O)O)[C@H]2CC1 [ABIETIC ACID] | 58 | 189 | 
O=c1cc(-c2ccc(O)c(-c3c(O)cc(O)c4c(=O)cc(-c5ccc(O)cc5)oc34)c2)oc2cc(O)cc(O)c12 [AMENTOFLAVONE] |  |  | 13.8
COc1ccc(-c2cc(=O)c3c(O)cc(O)cc3o2)cc1-c1c(O)cc(O)c2c(=O)cc(-c3ccc(O)cc3)oc12 [BILOBETIN] |  | 72.3 | 80.4
CC(C)c1cc2c(cc1O)[C@@]1(C)CC[C@H](O)C(C)(C)[C@@H]1CC2 [HINOKIOL] | 39.1 | 233 | 
CC(C)c1cc2c(cc1O)[C@@]1(C)CCCC(C)(C)[C@@H]1CC2 [FERRUGINOL] | 92.7 | 49.6 | 
O=c1cc(-c2ccc(O)cc2)oc2cc(O)cc(O)c12 [APIGENIN] | 40 | 281 | 
O=c1cc(-c2ccc(O)c(O)c2)oc2cc(O)cc(O)c12 [LUTEOLIN] |  | 20 | 
C=C1CC[C@H]2[C@](C)(CO)CCC[C@]2(C)[C@H]1CC/C(C)=C\CO [KAYADIOL] | 75.2 | 138 | 
